This is an account of results in publication PMC6399515 (Insect Biochemistry and Molecular Biology, 2016).

As a reminder, the IC50 is the concentration needed to halve the response being measured. Read a low IC50 as greater potency in that assay.

In data set [1] the test system is all mosquito P450s of the panel apart from CYP6Z2 (CYP6M2, CYP6P2, CYP6P3, CYP6P4, CYP9J5). As to the kind of experiment: in vitro. Particulars: Anopheles gambiae.
In the next data set the target is T1, CYP6P3 (Anopheles gambiae, UniProt Q8T632).
T1 sequence (Q8T632 1-509): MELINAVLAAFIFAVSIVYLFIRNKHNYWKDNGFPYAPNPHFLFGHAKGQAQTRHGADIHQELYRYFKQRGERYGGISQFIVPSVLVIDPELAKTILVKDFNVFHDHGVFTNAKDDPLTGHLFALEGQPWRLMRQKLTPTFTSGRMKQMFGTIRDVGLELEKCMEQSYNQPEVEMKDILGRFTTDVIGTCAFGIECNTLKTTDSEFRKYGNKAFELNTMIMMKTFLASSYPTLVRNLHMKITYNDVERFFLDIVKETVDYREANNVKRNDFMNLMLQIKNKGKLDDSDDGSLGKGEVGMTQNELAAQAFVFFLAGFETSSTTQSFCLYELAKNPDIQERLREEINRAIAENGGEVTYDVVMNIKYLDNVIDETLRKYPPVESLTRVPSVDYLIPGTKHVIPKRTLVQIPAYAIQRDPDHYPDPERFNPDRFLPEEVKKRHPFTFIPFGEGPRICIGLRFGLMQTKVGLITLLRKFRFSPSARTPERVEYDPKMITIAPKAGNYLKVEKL
T1 sequence (Q86QH5 1-679 partner): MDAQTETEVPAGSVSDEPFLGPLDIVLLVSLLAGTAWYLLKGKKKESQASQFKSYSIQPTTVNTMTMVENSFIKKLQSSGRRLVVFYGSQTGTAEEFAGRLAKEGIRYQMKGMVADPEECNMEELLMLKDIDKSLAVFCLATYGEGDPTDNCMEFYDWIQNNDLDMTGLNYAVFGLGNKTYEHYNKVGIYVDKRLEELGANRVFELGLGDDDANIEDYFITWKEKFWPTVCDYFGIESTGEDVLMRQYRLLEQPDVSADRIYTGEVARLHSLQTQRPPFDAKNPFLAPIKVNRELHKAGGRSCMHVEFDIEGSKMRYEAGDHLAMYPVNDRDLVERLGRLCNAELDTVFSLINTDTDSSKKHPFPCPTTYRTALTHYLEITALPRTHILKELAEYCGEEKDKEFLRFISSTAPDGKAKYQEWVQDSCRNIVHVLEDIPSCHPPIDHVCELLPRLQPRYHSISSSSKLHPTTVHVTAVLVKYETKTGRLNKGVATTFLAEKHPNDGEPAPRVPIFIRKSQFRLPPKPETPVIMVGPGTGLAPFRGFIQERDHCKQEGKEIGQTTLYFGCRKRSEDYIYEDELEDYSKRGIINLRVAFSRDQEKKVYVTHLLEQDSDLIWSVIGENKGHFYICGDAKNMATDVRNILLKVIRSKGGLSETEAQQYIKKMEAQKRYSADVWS
T1 sequence (Q86QH4 1-128 partner): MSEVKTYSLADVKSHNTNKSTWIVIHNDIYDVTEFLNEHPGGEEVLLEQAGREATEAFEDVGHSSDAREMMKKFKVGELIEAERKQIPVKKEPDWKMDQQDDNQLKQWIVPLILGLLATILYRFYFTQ

The subject of data set [2] is An. gambiae Kisumu strain. Put plainly: Glass tube assay, ovary development of adult females, Kisumu strain. It counts as in vivo, Anopheles gambiae. An outline of the steps: (§1)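 Borosilicate glass tubes were coated with PPF at 0.55, 2.75 or 5.5 mg/m2, with an acetone-only tube as control, and used the day they were made. Per concentration, two groups of fifteen 5–7-day-old females (n = 30) were acclimated 60 min, then exposed 3 min. They were held 24 h on 10% sucrose, then five days in the insectary. Ovaries were dissected and scored normal or abnormal.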

In data set [3] the test system is An. gambiae Tiassalé strain. As to the kind of experiment: Glass tube assay, ovary development of adult females, Tiassalé strain. In kind it is in vivo, Anopheles gambiae. An outline of the steps:
as §1

Another data set has as its system CYP6P family and CYP6Z2. The conditions noted are these: Anopheles gambiae, pH 7.4.
The subject of data set [4] is all mosquito P450s of the panel except CYP6Z2 and CYP6P2 (CYP6M2, CYP6P3, CYP6P4, CYP9J5). As to the kind of experiment: in vitro. Particulars: Anopheles gambiae.
The mark [5] stands for this setting: 3 min exposure, half of 5.5 mg/m^2.

Consider `CC1(C)C(C=C(Cl)Cl)C1C(=O)OCc1cccc(Oc2ccccc2)c1` (mixture of isomers) [Permethrin, 3-phenoxybenzyl (1R,S)-cis,trans-3-(2,2-dichlorovinyl)-2,2-dimethylcyclopropanecarboxylate], for which the “strength of inhibition relative to PPF” value in the data set on mosquito P450s is 2–3 fold. In addition, the IC50 lay within 1 to 10 µM in data set [1] (pH 7.4, IC50 of DEF activity) and 1 to 10 µM in data set [1] (pH 7.4, category of inhibition of DEF activity).
Take `CCCCOCCOCCOCc1cc2c(cc1CCC)OCO2` [PBO, piperonyl butoxide]: the “Inhibition ratio (%): reduction of PPF depletion caused by PBO” value on CYP6P3 was determined as 91.3%.
Take `CC(COc1ccc(Oc2ccccc2)cc1)Oc1ccccn1` (stereo not drawn) [PPF, pyriproxyfen]: the values for the mosquitoes sterilized entry in data set [2] (3 min exposure to 5.5 mg/m^2), in data set [2] (setting [5]) and in data set [3] (3 min exposure to 5.5 mg/m^2) were “completely sterilized”, 76% and 75%, respectively. The “impact on ovary development” value in data set [3] (setting [5]) is given as “no impact”. Besides, the “% PPF depletion + PBO” value on CYP6P3 (Anopheles gambiae, pH 7.4) worked out at 8.68 ± 1.74%. Moreover, in the data set on CYP6P family and CYP6Z2, the PPF depletion is on record as 58–100%. The IC50 was > 10 µM in data set [4] (pH 7.4, IC50 of DEF activity) and > 10 µM in data set [4] (pH 7.4, category of inhibition of DEF metabolism).
